The results in this text go back to ChEMBL document CHEMBL1125757, “Design of potent protein kinase inhibitors using the bisubstrate approach” (J Med Chem, 1991).

For orientation: IC50 means the point on the concentration scale where inhibition reaches its midpoint. Usually Ki stands for a dissociation constant, usually derived from enzyme kinetics or from competition with a known ligand. High values mean a looser hold on the target, low ones a stronger hold on the target.

Where a SMILES comes first, the peptide text is derived from it. The star is where a group is joined. X1 = CN(C)c1ccc(S(=O)(=O)*)c2ccccc12

Holding throughout (type): protein assay
Experiment [1] deals with Protein kinase C (PKC). Put plainly: Inhibition of protein kinase C (PKC). The method in brief: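 Reaction mix: protein kinase C (0.5 μg), histone IIIS 60 μg/mL, MgCl2 5 mM, CaCl2 0.5 mM, phosphatidylserine 50 μg/mL, diolein 5 μg/mL, [γ-³²P]ATP 10 μM, Tris/HCl pH 7.5, inhibitor at various concentrations. 30 °C for 7 min, stopped with TCA/BSA, precipitated twice, scintillation counting.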

Experiment [2] deals with Protein kinase C (PKC). Nature of the experiment: Displacement of ATP from protein kinase C (PKC). In outline:
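ATP-competition kinetics: Lineweaver-Burk plots at several inhibitor concentrations, with Ki taken from a secondary plot of apparent Km versus inhibitor concentration. Radiometric [γ-³²P]ATP assay in Tris/HCl pH 7.5 with MgCl2 5 mM, CaCl2 0.5 mM, phosphatidylserine 50 μg/mL, diolein 5 μg/mL and protein kinase C 0.5 μg. Run in triplicate.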

Experiment [3] addresses T1, cAMP-dependent protein kinase (PKA) (Homo sapiens, UniProt P22694+P17612+P22612). Nature of the experiment: Inhibition of cAMP-dependent protein kinase (PKA). In outline: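 Protein kinase A (1 μg) with histone IIA 60 μg/mL, MgCl2 5 mM and [γ-³²P]ATP 10 μM (2000-4000 cpm/pmol) in Tris/HCl pH 7.0, inhibitor at various concentrations. 30 °C for 7 min, stopped with 12% TCA plus BSA carrier, reprecipitated, histone ³²P counted by scintillation.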

In experiment [4] the target is T1, cAMP-dependent protein kinase (PKA). Put plainly: Displacement of ATP from protein kinase A (PKA). The method in brief:
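ATP-competition kinetics: Lineweaver-Burk plots at several inhibitor concentrations, with Ki taken from a secondary plot of apparent Km versus inhibitor concentration. Radiometric [γ-³²P]ATP phosphorylation assay in Tris/HCl pH 7.0 with MgCl2 5 mM and protein kinase A 1 μg, 30 °C, stopped with trichloroacetic acid. Run in triplicate.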

Consider `CC1CNCCN1S(=O)(=O)c1cccc2cnccc12.Cl.Cl` (centres undefined), for which the IC50 at Protein kinase C (PKC) [1] came to 6 µM. In addition, on Protein kinase C (PKC) [2], the Ki was 6 µM.
In the case of `COC(=O)CCNCCNS(=O)(=O)c1cccc2cnccc12`, the IC50 in experiment [3] came to 2 µM; at Protein kinase C (PKC) [1] it was 20 µM.
As to `NCCNS(=O)(=O)c1cccc2cnccc12`, the IC50 in experiment [3] was found to be 2 µM; on Protein kinase C (PKC) [1], 7 µM.
Regarding `N=C(N)NCCC[C@H](NC(=O)[C@H](CCCNC(=N)N)NC(=O)[C@H](CCCNC(=N)N)NC(=O)[C@H](CCCNC(=N)N)NC(=O)[C@H](CCCNC(=N)N)NC(=O)[C@H](CCCNC(=N)N)NC(=O)[C@H](CO)NC(=O)CCNCCNS(=O)(=O)c1cccc2cnccc12)C(=O)O`, the IC50 in experiment [3] came to 0.003 µM; on Protein kinase C (PKC) [1] it was 0.3 µM. The Ki in experiment [4] came out at 0.004 µM; at Protein kinase C (PKC) [2], 0.1 µM.
For the compound `O=S(=O)(c1cccc2cnccc12)N1CCNCC1`, the IC50 in experiment [3] stood at 6 µM; at Protein kinase C (PKC) [1] it was 12 µM.
As for `C[C@H](NC(=O)[C@H](C)NS(=O)(=O)c1ccc(N(C)C)c2ccccc12)C(=O)N[C@@H](C)C(=O)N[C@@H](CCCN=C(N)N)C(=O)N[C@@H](CCCN=C(N)N)C(=O)N[C@@H](CCCN=C(N)N)C(=O)N[C@@H](CCCN=C(N)N)C(=O)O` (X1-AAARRRR-OH), the IC50 (in experiment [3]; on Protein kinase C (PKC) [1]) was more than 75 µM throughout.
